Measured values taken from ChEMBL document CHEMBL1153572, “Synthesis and antinociceptive activity of capsinoid derivatives” (Eur J Med Chem, 2009).

What was measured:
Mus musculus [1] = assay: Antinociceptive activity against acetic acid-induced writhing in sc dosed KM mouse for 30 mins relative to indomethacin; assay type: functional
Method in brief: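 Writhing ED50 from sc dosing (8 mice per group, 10% Tween-80 vehicle, 0.7% acetic acid ip 20 min after dosing, writhes counted for 30 min) expressed as a potency ratio relative to indomethacin run in parallel.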

Mus musculus [2] = species on record: Mus musculus; assay: Toxicity in KM mouse assessed as number of protective movements for 30 mins by wiping test; assay type: organism-based; conditions: in vivo, 0.5 h
Method in brief: (§1)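 Eye-drop test. Twofold dilutions were dropped into the right eye, with vehicle in the left eye as control. Protective movements (scratching, wiping the eye with the foreleg) were counted for 30 min. Six animals per concentration, half male and half female. A dose–response curve was built from group means, and MPP was taken as the concentration giving 32 scratches.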

Mus musculus [3] = assay: Antinociceptive activity against acetic acid-induced writhing in sc dosed KM mouse for 30 mins; assay type: functional; conditions: 0.5 h
Method in brief: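 Mice, half male and half female, 8 per group, in cages at 23 ± 2 °C, 40–60% humidity and a 12 h light/dark cycle. Compounds were dissolved in 10% Tween-80 (aq) as twofold serial dilutions and given sc as a single 0.2 mL dose, with vehicle control. After 20 min, 0.2 mL of 0.7% acetic acid was given ip. Writhes were counted for 30 min. ED50 reported with 95% C.L.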

Mus musculus [4] = species on record: Mus musculus; assay: Toxicity in KM mouse assessed as moderate pain producing potency for 30 mins by wiping test; assay type: organism-based; conditions: in vivo, 0.5 h; method in brief: as §1
Mus musculus [5] = species on record: Mus musculus; assay: Toxicity in KM mouse assessed as relative pungent potency for 30 mins by wiping test relative to capsaicin; assay type: organism-based; conditions: in vivo, 0.5 h
Method in brief: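 RPP was derived from MPP values read off the eye-drop dose–response curve (movements counted for 30 min, 6 animals per concentration). It was scaled to the pain-producing potency of capsaicin, set as 1000.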

| Structure (SMILES) | Ratio (Mus musculus [1]) | Activity (Mus musculus [2]) | ED50 (Mus musculus [3]) | Activity (Mus musculus [4]) | Activity (Mus musculus [5]) |
| --- | --- | --- | --- | --- | --- |
| CCCCCCCCCC(=O)OCc1ccc(OCCCCCC)c(OC)c1 | 5.89 | 11 | 1.84 mg/kg | Non-toxic | Non-toxic |
| CCCCCCCCCC(=O)OCc1ccc(OCCCC)c(OC)c1 | 3.19 | 8 | 3.16 mg/kg | Non-toxic | Non-toxic |
| CCCCCCCCCC(=O)OCc1ccc(OCC)c(OC)c1 | 2.57 | 4 | 3.92 mg/kg | Non-toxic | Non-toxic |
| COc1cc(CNC(=O)CCCC/C=C/C(C)C)ccc1O [CAPSAICIN] | – | – | – | 0.099 mg/mL | – |
| COc1ccc2c(c1)c(CC(=O)O)c(C)n2C(=O)c1ccc(Cl)cc1 [INDOMETHACIN] | 1 | – | – | – | – |
| CCCCCCCC(=O)OCc1ccc(O)c(OC)c1 [VANILLYL CAPRYLATE] | 0.8 | 28 | 12.6 mg/kg | Non-toxic | Non-toxic |
| CCCCCCCCCC(=O)OCc1ccc(O)c(OC)c1 [VANILLYL DECANOATE] | 0.65 | 25 | 15.6 mg/kg | Non-toxic | Non-toxic |
| CCCCCCCCCCCC(=O)OCc1ccc(O)c(OC)c1 [VANILLYL LAURATE] | 0.52 | 22 | 19.4 mg/kg | Non-toxic | Non-toxic |
